Only some compounds are listed: those with a hit (about 1.3% of all), similar ones and a draw of the others.
INS-1E GSIS act: GLuc luminescence reporter in INS-1E cells, primary screen for activators of glucose-dependent secretion of insulin; INS-1E GLuc reporter insulin secretion, 2-3 h; activation, % at 16.6 µM; AID 743287; actives 0.61% (n = 370,000);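 active = lowest replicate activation of at least 40%, so every replicate reaches that level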;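 note: 0% = median of neutral control wells and 100% = median of IBMX positive control wells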
RAD52 anneal inh: blocks human RAD52 DNA annealing. P43351. recombinant RAD52 DNA annealing, FRET fluorescence. inhibition, % at 18.7 µM. actives 0.46% (n = 360,000);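 active = every replicate showing at least 50% inhibition; inconclusive = mean inhibition at least 50% but not in every replicate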
MLL AF4-AF9 inh: blocks AF4 peptide binding to human AF9; actives 0.47% (n = 350,000); inhibition, % at 10 µM; AID 651704; AlphaScreen, biotin-AF4 peptide binding to FLAG-AF9;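 active = every replicate reaching a set inhibition limit, whatever the replicate mean, cut at about 25% in these data; inconclusive = mean inhibition reaches that limit but some replicates miss it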;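 note: 0% = plate neutral control median and 100% = total signal loss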
S100A4 inh HTS: S100A4-myosin IIA interaction inhibition; P26447; S100A4/TAMRA-MyoIIA peptide fluorescence polarization; inhibition, % at 10.7 µM; actives 0.14% (n = 360,000); AID 652163;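 active = mean inhibition of at least 70% across replicates, with every replicate also reaching that level; inconclusive = mean inhibition reaches 70% but some replicates fall short; inactive = mean inhibition below 70%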
Target sequence (P26447 whole entry, looked up): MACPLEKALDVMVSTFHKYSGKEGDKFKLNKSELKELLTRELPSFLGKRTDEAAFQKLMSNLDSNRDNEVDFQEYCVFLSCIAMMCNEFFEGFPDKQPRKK
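System – human S100A4 monomer protein, biochemical binding assay · Buffer or medium – Calcium-containing HEPES buffer, pH 7.2 · Timing – 5 min between mix addition and reading · Also added – TAMRA-labelled myosin IIA heavy-chain peptide probe, 5 nM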
RAD54 inh: RAD54 (human) branch migration inhibition; inhibition, % at 10.4 µM; AID 602329; RAD54 Holliday junction branch migration, FAM/BHQ fluorescence; Q92698; actives 0.14% (n = 360,000);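 active = mean normalized replicate activity at least 40 and at least half of replicates scoring 40 or more; inconclusive = only one of the two criteria met; inactive = mean below 40 and under half of replicates reaching 40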;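 note: 0% = median of neutral control wells and 100% = median of positive control wells; inhibitors cause a drop in the FAM fluorescence signal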
RAD52 DNA ctr: DNA binding artifact in RAD52 counter-screen; shares compounds with RAD52 anneal inh; Salmon sperm DNA/acridine orange FP displacement; AC50, µM; actives 8% (n = 1,000);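 active = fitted half-maximal concentration for signal loss at or below twice the highest dose tested, in every separate run, actives reach about 64 µM in these data; inconclusive = runs disagree, or flat partial signal loss, or poor fit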
Starred values were filed as active, the others as inactive; i = inactive; ? = inconclusive; . = no result shown; ! = not confirmed by another sample.

SMILES | INS-1E GSIS act | RAD52 anneal inh | MLL AF4-AF9 inh | S100A4 inh HTS | RAD54 inh | RAD52 DNA ctr
COc1ccc(C2c3ccc4ccccc4c3Oc3ncn(CCN(C)C)c(=N)c32)cc1 (centres undefined) | 15 | 57* | 19 | -2 | 4 | i
O=C(N/N=C/c1ccc(Cl)cc1)c1ccc2c(c1)OCO2 | 5 | -10 | 1 | -2 | -13 | .
CCCCN(CCCNC(=S)NCCCc1cnc[nH]1)c1ccc(Br)cn1 | 72* | 55* | 23 | -10 | 1 | i
COc1cc(C(=O)N2CCC(N3CCN(C)CC3)CC2)ccc1Nc1ncc2c(n1)N(C)c1ccccc1C(=O)N2C | -5 | 77* | 17 | 0 | . | i
NC(N)=Nc1cc2ccccc2c2ccccc12 | 9 | 56* | 5 | 2 | . | i
COc1ccccc1NC(=O)N[C@@H]1CC[C@H](CCn2cc(-c3cccnc3)nn2)O[C@@H]1CO | 1 | 8 | -14 | 17 | -9 | .
CCC(=O)N1CC(=O)N2[C@H](C1)[C@@H](c1ccc(C#Cc3cccc(OC)c3)cc1)[C@@H]2CO | -8 | -5 | -1 | 7 | . | .
CCn1c(C)nc2cc(N)ccc21 | -6 | 93* | 9 | 1 | . | i
CO[C@@H]1CN(C)C(=O)c2cc(NC(=O)C3CCCCC3)ccc2OC[C@H](C)N(Cc2nccs2)C[C@H]1C | -4 | -13 | -3 | 7 | 1 | .
O=C(NC1CCCCC1)N[C@H]1CC[C@H](CC(=O)N2CCOCC2)O[C@@H]1CO | 5 | 2 | -2 | 13 | -8 | .
C[C@H](CO)N1C[C@H](C)[C@@H](CN(C)C(=O)C2CCOCC2)Oc2cc(C#Cc3ccncc3)ccc2S1(=O)=O | 8 | -11 | -4 | -15 | 1 | .
CCCN(CCC)CCCNC(=S)Nc1ccc2nc(N3CCN(CC)CC3)cc(C)c2c1 | 13 | 97* | 18 | 11 | . | i
C[C@H]1CN([C@@H](C)CO)C(=O)c2cc(C#Cc3ccccc3F)cnc2O[C@@H]1CN(C)S(=O)(=O)c1ccccc1 | -2 | 7 | 3 | -9 | 11 | .
CCN(CC)CCNC(=O)c1nn(-c2ccc(Cl)cc2)c2c1CCc1cc(OC)ccc1-2 | . | 66* | 23 | -8 | . | i
c1ccc2c(c1)c1c(c3ccccc32)CN2CCCC2C1 (centres undefined) | 22 | 103* | 8 | -3 | . | 25µM*
Cc1cc2cc(CNC(=O)c3cccc([N+](=O)[O-])c3)ccc2n1C | -21 | 54* | -7 | ? | 6 | i
CCN1CCC[C@H]1CNC(=O)c1c(OC)ccc(Br)c1OC | . | 2 | -1 | -4 | -7 | .
CN(C)c1ccc(/C=N/n2c(C3CCCCC3)n[nH]c2=S)cc1 | . | 97* | -3 | -1 | -14 | i
COc1cccc(NC(=O)CSc2ccc(-c3ccco3)nn2)c1 | -19 | -7 | -2 | -2 | -5 | .
Cc1ccc(-c2csc3ncnc(SCC(=O)O)c23)cc1 | 14 | -7 | -1 | -8 | -5 | .
C[C@@H]1CN([C@H](C)CO)C(=O)c2cccc(NC(=O)NC3CCCCC3)c2O[C@@H]1CN(C)C(=O)NC1CCCCC1 | -10 | 5 | -1 | 7 | 6 | .
CCCCNC(=O)CSc1cc(=O)n(C)c2ccccc12 | . | . | . | . | -2 | .
C[C@H]1CCCCO[C@H](CN(C)C(=O)Nc2cccc3ccccc23)[C@@H](C)CN([C@@H](C)CO)C(=O)c2cc(N(C)C)ccc2O1 | 2 | 7 | 23 | 1 | -5 | .
C[C@@H]1CN([C@@H](C)CO)C(=O)CCCn2cc(nn2)CO[C@H]1CN(C)S(C)(=O)=O | 4 | 15 | -1 | 13 | -7 | .
COc1ccc(CNC(=O)CCS(=O)(=O)Cc2ccc(C)cc2)c(OC)c1 | 26 | -14 | 0 | 3 | . | .
O=C(COc1ccc2ccc(=O)oc2c1)Nc1ccc(CCO)cc1 | -1 | -16 | 0 | -4 | 0 | .
CCN1CCN(Cc2ccc(NC(=O)c3cc(NC(=O)c4ccno4)cc(OC)c3)cc2C(F)(F)F)CC1 | -4 | 57*! | 14 | -7 | 1 | i

Assay outcomes from PubChem BioAssay.
